From article PMC5557381 (European journal of medicinal chemistry, 2015)

Columns and labels:
[1] = tested on: MH-14 cells carrying stably replicating HCV sub genomic replicon gt 1b; experiment: HCV RNA by quantitative RT-PCR in reporter free MH-14 cells; format: cell-based, Hepatitis C virus genotype 1b; details: Hepatitis C virus, GT1B, MH14, read-out: EC50, HCV RNA in MH-14 cells
[2] = tested on: interferon-stimulated response element; experiment: Host-factor reporter assay pISRE-Luc in MH-14 cells; format: cell-based; details: 5, 10 and 25 µM, 48 h
Summary of the method: (§1)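 MH-14 hepatoma cells stably carrying an HCV gt 1b subgenomic replicon were transfected with 300 ng of the gene-specific luciferase reporter plasmid. At 16 h post-transfection, cells were exposed to test compound or to DMSO as control for 48 h. Luciferase activity was then read, with transfection efficiency normalised to Renilla luciferase expression.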

[3] = biological target: HCV NS5B polymerase (NS5BCΔ21) (Hepatitis C virus genotype 1b, UniProt Q9WMX2); experiment: NS5B RdRp primer-dependent elongation assay; format: biochemical; details: 50 µM, preliminary assay, data not shown
[4] = tested on: anti-oxidant response element; experiment: Host-factor reporter assay p3xARE-Luc in MH-14 cells; format: cell-based; details: 5, 10 and 25 µM, 48 h
Summary of the method: as §1

[5] = tested on: HCV IRES mediated translation; experiment: HCV IRES mediated translation dual luciferase reporter assay in Huh7.5 cells; format: cell-based, Hepatitis C virus; details: data not shown
HCV NS3 helicase (NS3h) = HCV NS3 helicase (NS3h) (Hepatitis C virus genotype 1b, UniProt Q9WMX2); experiment: Molecular beacon based NS3 helicase assay; format: biochemical; details: concentrations as high as 500 µM, data not shown
heme oxygenase-1 = experiment: Host-factor reporter assay pHO-1-Luc in MH-14 cells; format: cell-based; details: 5, 10 and 25 µM, 48 h
Summary of the method: as §1

cyclooxygenase-2 = experiment: Host-factor reporter assay pCOX-2-FLuc in MH-14 cells; format: cell-based; details: 5, 10 and 25 µM, 48 h
Summary of the method: as §1

c1ccc(Cn2c(-c3ccccc3)cc3c2CCCC3)cc1 [Compound 39]
EC50 [1]: 3.13 µM | Effect on interferon-stimulated response element reporter [2]: no effect | Inhibition of NS5B RdRp activity [3]: no effect | Effect on anti-oxidant response element reporter [4]: no effect | Effect on HCV IRES mediated translation [5]: no effect | Inhibition of NS3 helicase unwinding of a DNA substrate (HCV NS3 helicase (NS3h)): no effect | Effect on heme oxygenase-1 reporter (heme oxygenase-1): no effect | Effect on cyclooxygenase-2 reporter (cyclooxygenase-2): no effect
